The values below come from ChEMBL document CHEMBL4354843, “Structure-Based Design of a Potent and Selective Covalent Inhibitor for SRC Kinase That Targets a P-Loop Cysteine” (J Med Chem, 2020).

Series [1] deals with cAMP-dependent protein kinase catalytic subunit PRKX (Homo sapiens) (UniProt P51817). The series is described as follows: Binding affinity to wild-type human partial length PRKX (M1 to F358 residues) expressed in bacterial expression system assessed as residual binding level at 1 uM by Kinomescan method relative to control.
In series [2] the target is Activin receptor type-1 (Homo sapiens) (UniProt Q04771). Put plainly: Binding affinity to wild-type human ACVR1 (C188 to C509 residues) expressed in bacterial expression system assessed as residual binding level at 1 uM by Kinomescan method relative to control. Summed up:
(§1)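 Active-site-directed KinomeScan competition binding panel covering 468 kinases, compound tested at 1 μM. Each readout is the kinase signal remaining with compound, expressed as a percentage of the DMSO control. […]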

The target in series [3] is Serine/threonine-protein kinase WNK4 (Homo sapiens) (UniProt Q96J92). Put plainly: Binding affinity to wild-type human partial length WNK4 (A31 to D461 residues) expressed in mammalian expression system assessed as residual binding level at 1 uM by Kinomescan method relative to control. Summed up:
(§2)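 Active site-directed competition binding panel (KinomeScan, 468 kinases). Test compound at 1 μM. Read-out is kinase binding remaining versus DMSO control, expressed as percent of control. Scores above 35% are treated as weak binding.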

Series [4] deals with Angiopoietin-1 receptor (Homo sapiens) (UniProt Q02763). The series is described as follows: Binding affinity to wild-type human partial length TIE2 (N804 to T1112 residues) expressed in bacterial expression system assessed as residual binding level at 1 uM by Kinomescan method relative to control.
Series [5] concerns the target Macrophage colony-stimulating factor 1 receptor (Homo sapiens) (UniProt P07333). Put plainly: Binding affinity to wild-type human partial length autoinhibited CSF1R (Y538 to S939 residues) expressed in mammalian expression system assessed as residual binding level at 1 uM by Kinomescan method relative to control. Summed up:
as §2

Series [6] concerns the target Mitogen-activated protein kinase kinase kinase 12 (DLK) (Homo sapiens) (UniProt Q12852). The series is described as follows: Binding affinity to wild-type human full length DLK (M1 to P859 residues) expressed in mammalian expression system assessed as residual binding level at 1 uM by Kinomescan method relative to control.
For series [7], the target named is Serine/threonine-protein kinase 17A (Homo sapiens) (UniProt Q9UEE5). The series is described as follows: Binding affinity to wild-type human partial length DRAK1 (R32 to E363 residues) expressed in bacterial expression system assessed as residual binding level at 1 uM by Kinomescan method relative to control.
The target of series [8] is Serine/threonine-protein kinase PAK 1 (Homo sapiens) (UniProt Q13153). The series is described as follows: Binding affinity to wild-type human partial length PAK1 (S149 to H545 residues) expressed in bacterial expression system assessed as residual binding level at 1 uM by Kinomescan method relative to control.
In series [9] the target is Tyrosine-protein kinase Fyn (Homo sapiens) (UniProt P06241). The series is described as follows: Binding affinity to wild-type human partial length FYN (T243 to L534 residues) expressed in bacterial expression system assessed as residual binding level at 1 uM by Kinomescan method relative to control. Summed up: (§3)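 Active-site-directed competition binding panel of 468 kinases (KinomeScan), compound at 1 μM. The read-out is kinase remaining bound, given as a percentage of the DMSO control. […]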

For series [10], the target named is Cyclin-dependent kinase-like 5 (Homo sapiens) (UniProt O76039). The series is described as follows: Binding affinity to wild-type human partial length CDKL5 (M1 to S337 residues) expressed in mammalian expression system assessed as residual binding level at 1 uM by Kinomescan method relative to control.
The target in series [11] is Dual specificity mitogen-activated protein kinase kinase 6 (Homo sapiens) (UniProt P52564). The series is described as follows: Binding affinity to wild-type human partial length MEK6 (K36 to D334 residues) expressed in bacterial expression system assessed as residual binding level at 1 uM by Kinomescan method relative to control. In a few lines:
as §3

The target in series [12] is Wee1-like protein kinase (Homo sapiens) (UniProt P30291). The series is described as follows: Binding affinity to wild-type human partial length WEE1 (M291 to K575 residues) expressed in bacterial expression system assessed as residual binding level at 1 uM by Kinomescan method relative to control.
The target in series [13] is CDK4/Cyclin D3 (Homo sapiens) (UniProt P11802+P30281). Put plainly: Binding affinity to wild-type human full length CDK4/cyclinD3 (M1 to E303 residues) expressed in mammalian expression system assessed as residual binding level at 1 uM by Kinomescan method relative to control. In a few lines:
as §1

Series [14] addresses Receptor-interacting serine/threonine-protein kinase 1 (Homo sapiens) (UniProt Q13546). The series is described as follows: Binding affinity to wild-type human partial length RIPK1 (M1 to K305 residues) expressed in bacterial expression system assessed as residual binding level at 1 uM by Kinomescan method relative to control.
Series [15] in a line: AUC in B6 mouse at 5 mg/kg, ip. It counts as ADME, organism-based. The note with it: in vivo.
The target in series [16] is Fibroblast growth factor receptor 4 (Homo sapiens) (UniProt P22455). Put plainly: Binding affinity to wild-type human partial length FGFR4 (G402 to E713 residues) expressed in bacterial expression system assessed as residual binding level at 1 uM by Kinomescan method relative to control.
The target in series [17] is Myosin light chain kinase (Homo sapiens) (UniProt Q32MK0). The series is described as follows: Binding affinity to wild-type human partial length MLCK (D488 to K800 residues) expressed in bacterial expression system assessed as residual binding level at 1 uM by Kinomescan method relative to control.
The test system of series [18] is Hepatocyte growth factor receptor (Homo sapiens), P08581 [Y1235D]. The series is described as follows: Binding affinity to human partial length MET Y1235D mutant (D1010 to S1367 residues) expressed in bacterial expression system assessed as residual binding level at 1 uM by Kinomescan method relative to control. Summed up:
(§4)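 KinomeScan active site-directed competition binding panel (468 kinases), compound tested at 1 μM. Result expressed as remaining kinase signal versus DMSO control (percent of control).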

Series [19] addresses Ephrin type-B receptor 2 (Homo sapiens) (UniProt P29323). Put plainly: Binding affinity to wild-type human partial length EPHB2 (I597 to L902 residues) expressed in bacterial expression system assessed as residual binding level at 1 uM by Kinomescan method relative to control. In a few lines: as §3
In series [20] the target is Serine/threonine-protein kinase PAK 5 (Homo sapiens) (UniProt Q9P286). Put plainly: Binding affinity to wild-type human partial length PAK7 (Y400 to H719 residues) expressed in bacterial expression system assessed as residual binding level at 1 uM by Kinomescan method relative to control.
Series [21] has as its target Insulin receptor-related protein (Homo sapiens) (UniProt P14616). Put plainly: Binding affinity to wild-type human partial length INSRR (R950 to E1278 residues) expressed in bacterial expression system assessed as residual binding level at 1 uM by Kinomescan method relative to control.
For series [22], the system named is Epidermal growth factor receptor (Homo sapiens), P00533 [UNDEFINED MUTATION]. The series is described as follows: Binding affinity to human partial length EGFR L747-S752del/P753S mutant expressed in bacterial expression system assessed as residual binding level at 1 uM by Kinomescan method relative to control. Summed up:
as §4

Chain of Epidermal growth factor receptor (Homo sapiens), P00533 [UNDEFINED MUTATION] (P00533 whole entry, looked up, stated change not applied): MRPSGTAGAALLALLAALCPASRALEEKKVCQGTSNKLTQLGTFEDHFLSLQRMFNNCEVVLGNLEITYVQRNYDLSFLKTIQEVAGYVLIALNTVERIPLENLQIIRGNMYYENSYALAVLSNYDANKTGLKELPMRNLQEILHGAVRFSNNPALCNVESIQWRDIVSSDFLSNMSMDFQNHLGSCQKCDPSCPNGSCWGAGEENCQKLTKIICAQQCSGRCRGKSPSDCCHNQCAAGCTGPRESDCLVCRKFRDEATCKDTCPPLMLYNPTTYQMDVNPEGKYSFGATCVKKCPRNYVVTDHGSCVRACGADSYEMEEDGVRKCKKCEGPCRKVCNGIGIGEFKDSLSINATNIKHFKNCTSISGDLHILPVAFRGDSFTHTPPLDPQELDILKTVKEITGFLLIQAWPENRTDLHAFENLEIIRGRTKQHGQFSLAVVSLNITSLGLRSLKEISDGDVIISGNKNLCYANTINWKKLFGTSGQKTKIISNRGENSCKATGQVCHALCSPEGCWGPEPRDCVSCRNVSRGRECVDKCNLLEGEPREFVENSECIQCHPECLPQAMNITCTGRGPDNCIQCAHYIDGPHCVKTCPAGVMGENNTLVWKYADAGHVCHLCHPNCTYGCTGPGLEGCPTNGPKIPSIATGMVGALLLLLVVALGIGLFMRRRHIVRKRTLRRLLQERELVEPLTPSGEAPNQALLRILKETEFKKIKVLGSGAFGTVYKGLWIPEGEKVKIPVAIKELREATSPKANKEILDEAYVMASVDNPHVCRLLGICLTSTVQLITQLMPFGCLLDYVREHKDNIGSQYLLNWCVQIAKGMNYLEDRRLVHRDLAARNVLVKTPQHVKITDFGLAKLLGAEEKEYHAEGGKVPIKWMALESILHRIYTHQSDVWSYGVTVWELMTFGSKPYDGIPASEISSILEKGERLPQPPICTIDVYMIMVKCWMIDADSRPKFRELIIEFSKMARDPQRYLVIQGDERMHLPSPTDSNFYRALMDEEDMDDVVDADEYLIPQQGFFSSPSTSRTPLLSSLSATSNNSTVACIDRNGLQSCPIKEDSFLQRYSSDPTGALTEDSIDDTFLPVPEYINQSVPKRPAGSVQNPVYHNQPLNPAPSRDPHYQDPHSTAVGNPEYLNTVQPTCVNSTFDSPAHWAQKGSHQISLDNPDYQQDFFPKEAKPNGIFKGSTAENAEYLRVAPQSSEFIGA
Chain of cAMP-dependent protein kinase catalytic subunit PRKX (Homo sapiens) (P51817 whole entry, the tested form may be a part): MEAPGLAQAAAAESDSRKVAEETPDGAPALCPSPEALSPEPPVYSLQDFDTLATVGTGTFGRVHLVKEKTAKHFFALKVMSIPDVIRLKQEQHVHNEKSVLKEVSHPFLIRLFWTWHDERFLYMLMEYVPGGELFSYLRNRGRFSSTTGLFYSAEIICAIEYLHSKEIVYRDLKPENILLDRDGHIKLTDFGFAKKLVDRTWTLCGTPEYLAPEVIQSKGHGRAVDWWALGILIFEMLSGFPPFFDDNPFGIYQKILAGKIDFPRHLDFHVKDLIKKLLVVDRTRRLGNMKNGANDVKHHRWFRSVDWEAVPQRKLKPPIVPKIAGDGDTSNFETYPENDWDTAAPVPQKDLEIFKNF
Chain of Mitogen-activated protein kinase kinase kinase 12 (DLK) (Homo sapiens) (Q12852 whole entry, looked up, the tested form may be a part): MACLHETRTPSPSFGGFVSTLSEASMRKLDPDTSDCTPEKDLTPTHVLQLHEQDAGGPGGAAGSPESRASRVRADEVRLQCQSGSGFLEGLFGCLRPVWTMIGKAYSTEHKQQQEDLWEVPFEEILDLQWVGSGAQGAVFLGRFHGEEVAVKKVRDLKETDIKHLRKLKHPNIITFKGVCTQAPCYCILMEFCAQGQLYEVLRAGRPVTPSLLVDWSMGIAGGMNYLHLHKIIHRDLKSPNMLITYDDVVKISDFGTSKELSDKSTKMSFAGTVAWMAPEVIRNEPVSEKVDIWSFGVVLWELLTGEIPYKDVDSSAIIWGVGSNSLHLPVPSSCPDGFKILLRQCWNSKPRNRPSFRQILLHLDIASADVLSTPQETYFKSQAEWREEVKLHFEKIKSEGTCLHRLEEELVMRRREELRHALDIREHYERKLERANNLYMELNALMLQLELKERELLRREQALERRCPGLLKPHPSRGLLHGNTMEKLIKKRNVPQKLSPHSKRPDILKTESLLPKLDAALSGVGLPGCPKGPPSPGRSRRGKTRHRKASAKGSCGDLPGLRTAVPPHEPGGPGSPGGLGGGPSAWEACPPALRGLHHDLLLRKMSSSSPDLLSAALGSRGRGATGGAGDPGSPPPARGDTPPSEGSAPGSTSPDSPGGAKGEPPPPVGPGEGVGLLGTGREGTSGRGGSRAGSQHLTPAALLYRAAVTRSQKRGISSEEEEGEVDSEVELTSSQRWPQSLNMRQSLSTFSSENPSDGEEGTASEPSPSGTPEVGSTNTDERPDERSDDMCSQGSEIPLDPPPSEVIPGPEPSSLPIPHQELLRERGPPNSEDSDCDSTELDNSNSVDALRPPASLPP
Chain of Receptor-interacting serine/threonine-protein kinase 1 (Homo sapiens) (Q13546 whole entry, the tested form may be a part): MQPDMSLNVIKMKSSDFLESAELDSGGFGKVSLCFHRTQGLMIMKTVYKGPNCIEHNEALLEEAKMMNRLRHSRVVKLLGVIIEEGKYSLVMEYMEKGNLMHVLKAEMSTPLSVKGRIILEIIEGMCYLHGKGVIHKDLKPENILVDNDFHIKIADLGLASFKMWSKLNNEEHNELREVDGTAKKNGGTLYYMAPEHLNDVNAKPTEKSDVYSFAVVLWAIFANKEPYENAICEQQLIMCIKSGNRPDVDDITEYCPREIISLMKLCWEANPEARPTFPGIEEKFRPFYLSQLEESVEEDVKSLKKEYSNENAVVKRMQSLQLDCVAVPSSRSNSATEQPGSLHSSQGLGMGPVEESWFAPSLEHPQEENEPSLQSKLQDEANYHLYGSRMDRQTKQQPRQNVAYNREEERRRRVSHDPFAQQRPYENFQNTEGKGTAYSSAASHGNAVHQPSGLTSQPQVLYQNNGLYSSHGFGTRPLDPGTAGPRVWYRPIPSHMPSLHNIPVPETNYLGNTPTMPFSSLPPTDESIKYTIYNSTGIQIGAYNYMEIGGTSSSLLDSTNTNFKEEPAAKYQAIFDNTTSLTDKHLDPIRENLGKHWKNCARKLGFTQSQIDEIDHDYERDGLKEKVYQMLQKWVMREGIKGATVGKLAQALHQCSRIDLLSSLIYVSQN
Chain of Activin receptor type-1 (Homo sapiens) (Q04771 whole entry, the tested form may be a part): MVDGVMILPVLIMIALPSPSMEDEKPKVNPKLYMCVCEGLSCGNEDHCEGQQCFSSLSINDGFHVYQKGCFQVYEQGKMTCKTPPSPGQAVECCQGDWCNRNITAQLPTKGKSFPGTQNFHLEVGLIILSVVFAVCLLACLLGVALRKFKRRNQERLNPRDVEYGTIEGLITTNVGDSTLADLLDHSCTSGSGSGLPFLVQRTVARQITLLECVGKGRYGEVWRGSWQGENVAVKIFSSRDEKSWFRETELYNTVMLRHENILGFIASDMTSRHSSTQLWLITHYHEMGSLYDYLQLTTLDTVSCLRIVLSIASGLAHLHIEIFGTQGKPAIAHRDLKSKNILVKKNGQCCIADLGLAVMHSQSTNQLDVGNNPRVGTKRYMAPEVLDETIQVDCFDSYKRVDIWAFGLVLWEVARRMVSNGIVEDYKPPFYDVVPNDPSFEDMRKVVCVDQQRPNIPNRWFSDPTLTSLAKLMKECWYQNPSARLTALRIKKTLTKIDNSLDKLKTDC
Chain of Cyclin-dependent kinase-like 5 (Homo sapiens) (O76039 whole entry, the tested form may be a part): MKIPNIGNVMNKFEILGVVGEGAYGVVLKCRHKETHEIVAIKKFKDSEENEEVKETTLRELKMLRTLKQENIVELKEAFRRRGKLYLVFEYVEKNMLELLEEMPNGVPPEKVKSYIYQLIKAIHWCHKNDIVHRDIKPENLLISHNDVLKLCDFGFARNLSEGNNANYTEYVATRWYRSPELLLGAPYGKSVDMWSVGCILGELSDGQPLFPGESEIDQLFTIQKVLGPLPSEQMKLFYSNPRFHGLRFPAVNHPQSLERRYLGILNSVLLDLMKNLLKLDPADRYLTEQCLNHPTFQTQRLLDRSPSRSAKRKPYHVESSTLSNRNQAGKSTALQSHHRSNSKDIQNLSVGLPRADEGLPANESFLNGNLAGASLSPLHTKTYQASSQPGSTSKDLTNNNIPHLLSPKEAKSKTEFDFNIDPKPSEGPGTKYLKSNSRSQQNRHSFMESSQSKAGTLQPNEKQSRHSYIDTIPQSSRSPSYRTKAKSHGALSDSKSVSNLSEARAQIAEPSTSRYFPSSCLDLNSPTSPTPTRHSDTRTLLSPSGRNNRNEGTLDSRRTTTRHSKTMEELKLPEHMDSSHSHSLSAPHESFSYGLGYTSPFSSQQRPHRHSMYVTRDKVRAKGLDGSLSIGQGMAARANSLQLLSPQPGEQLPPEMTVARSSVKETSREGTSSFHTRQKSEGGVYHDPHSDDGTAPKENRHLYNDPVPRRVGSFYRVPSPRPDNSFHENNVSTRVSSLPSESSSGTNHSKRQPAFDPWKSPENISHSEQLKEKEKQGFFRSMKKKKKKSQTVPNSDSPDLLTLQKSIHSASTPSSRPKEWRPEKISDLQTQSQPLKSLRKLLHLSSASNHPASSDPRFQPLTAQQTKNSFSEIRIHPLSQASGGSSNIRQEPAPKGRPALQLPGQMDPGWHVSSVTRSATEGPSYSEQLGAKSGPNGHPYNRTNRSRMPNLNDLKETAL
Chain of Dual specificity mitogen-activated protein kinase kinase 6 (Homo sapiens) (P52564 whole entry, the tested form may be a part): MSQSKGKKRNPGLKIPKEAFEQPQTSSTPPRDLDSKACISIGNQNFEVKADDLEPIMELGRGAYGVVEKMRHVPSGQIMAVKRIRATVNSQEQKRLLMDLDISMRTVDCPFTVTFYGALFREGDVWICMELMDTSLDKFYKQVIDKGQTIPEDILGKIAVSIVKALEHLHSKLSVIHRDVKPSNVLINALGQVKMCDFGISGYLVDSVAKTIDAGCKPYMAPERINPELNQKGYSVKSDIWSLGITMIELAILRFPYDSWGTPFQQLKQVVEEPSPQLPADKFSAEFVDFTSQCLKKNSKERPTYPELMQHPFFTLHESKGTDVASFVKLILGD

Usually AUC stands for concentration integrated over time. As to `C=CC(=O)Nc1ccccc1Nc1nc(Nc2ccc(N3CCN(C)CC3)cc2)ncc1C(=O)Nc1c(C)cccc1Cl`, the Activity in series [1] is 100%; in series [2], 100%; in [3], 97%; in series [4] it was 100%; in series [5], 79%; in [6], 97%. Also, the Activity came to 100% in [7]; 100% in series [8]; 2% in series [9]; 100% in [10]; 99% in series [11]; 100% in series [12]. In addition, the Activity in series [13] is 100%; in series [14] it was 100%; in series [16] it was 100%; in series [17], 100%; in [18] it was 100%; in series [19] it was 59%. Besides, the Activity in series [20] is 100%; in [21], 100%; in series [22] it was 74%. Besides, in series [15], the AUC is 212 ng·h/mL.
